According to ChEMBL document CHEMBL4689842, “EUbOPEN Chemogenomics Library wave 1” (2021):

Columns and labels:
Format in all cases: toxicity, cell-based
U2OS [1] = experiment: Incucyte cell viability with U2OS; conditions: human, 10 µM, compound concentration 10 uM; also: filed as whole numbers so only -1 and 0 and 1 occur
U2OS [2] = experiment: Multiplex assay against U2OS; conditions: human
In short: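 Values for tubulin, mitochondrial-mass and membrane-permeability phenotypes are per cents of cells with healthy nuclei. These cells were identified by CellPathfinder machine-learning gating of live cells that had been stained at seeding with Hoechst33342, BioTracker Green Microtubule Cytoskeleton Dye, MitoTracker Red and Annexin V Alexa Fluor 680 and imaged on a CQ1 microscope at 37°C and 5% CO2 after compound addition. The gating first set Hoechst high-intensity objects apart from normal cells, then split normal cells into healthy, pyknosed or fragmented nuclei, and pyknosed cells into mitotic or apoptotic.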

HEK-293T = experiment: Incucyte cell viability with HEK293T; conditions: human, 10 µM, compound concentration 10 uM; also: filed as whole numbers so only -1 and 0 and 1 occur
[3] = 0 h, replicate number 1, timepoint 0 hours
[4] = 6 h, replicate number 1, timepoint 6 hours
[5] = 12 h, replicate number 1, timepoint 12 hours
[6] = 18 h, replicate number 1, timepoint 18 hours
[7] = 24 h, replicate number 1, timepoint 24 hours
[8] = 12 h, 1 µM, compound concentration 1 uM, replicate 1
[9] = 12 h, 1 µM, compound concentration 1 uM, replicate 2
[10] = 12 h, 10 µM, compound concentration 10 uM, replicate 1
[11] = 12 h, 10 µM, compound concentration 10 uM, replicate 2
[12] = 24 h, 1 µM, compound concentration 1 uM, replicate 1
[13] = 24 h, 1 µM, compound concentration 1 uM, replicate 2
[14] = 24 h, 10 µM, compound concentration 10 uM, replicate 1
[15] = 24 h, 10 µM, compound concentration 10 uM, replicate 2

With `CCOC(=O)CCNc1cc(N2CCc3ccccc3CC2)nc(-c2ccccn2)n1` the “Growth Rate” value (U2OS [1]; [3]) was 0, the “Growth Rate” value (U2OS [1]; 0 h, replicate number 2, timepoint 0 hours) was 1 and the “Growth Rate” value (U2OS [1]; [4]) was 0. The “Growth Rate” value (U2OS [1]; [5]) was 0, the “Growth Rate” value (U2OS [1]; [6]) was 0 and the “Growth Rate” value (U2OS [1]; [7]) was 0. For the same molecule, the “Population Apoptotic (%)” value (U2OS [2]; [8]) was 37%, the “Population Fragmented Nuclei (%)” value (U2OS [2]; [8]) was 7% and the “Population Healthy Nuclei (%)” value (U2OS [2]; [8]) was 85%. For the same molecule, the “Population Hoechst High Intensity Objects (%)” value (U2OS [2]; [8]) was 3%, the “Population Membrane Permeable-Phenotype (%)” value (U2OS [2]; [8]) was 14% and the “Population Mitochondria Different-Phenotype (%)” value (U2OS [2]; [8]) was 40%. For the same molecule, the “Population Mitotic Cells (%)” value (U2OS [2]; [8]) was 62%, the “Population Normal (%)” value (U2OS [2]; [8]) was 96% and the “Population Pyknosed Nuclei (%)” value (U2OS [2]; [8]) was 6%. For the same molecule, the “Population Tubulin-Different-Phenotype (%)” value (U2OS [2]; [8]) was 30%, the “Total Cell Count” value (U2OS [2]; [8]) was 244 and the “Population Apoptotic (%)” value (U2OS [2]; [9]) was 45%. The “Population Fragmented Nuclei (%)” value (U2OS [2]; [9]) was 4%, the “Population Healthy Nuclei (%)” value (U2OS [2]; [9]) was 86% and the “Population Hoechst High Intensity Objects (%)” value (U2OS [2]; [9]) was 8%. The “Population Membrane Permeable-Phenotype (%)” value (U2OS [2]; [9]) was 13%, the “Population Mitochondria Different-Phenotype (%)” value (U2OS [2]; [9]) was 27% and the “Population Mitotic Cells (%)” value (U2OS [2]; [9]) was 54%. For the same molecule, the “Population Normal (%)” value (U2OS [2]; [9]) was 91%, the “Population Pyknosed Nuclei (%)” value (U2OS [2]; [9]) was 9% and the “Population Tubulin-Different-Phenotype (%)” value (U2OS [2]; [9]) was 23%. For the same molecule, the “Total Cell Count” value (U2OS [2]; [9]) was 141, the “Population Apoptotic (%)” value (U2OS [2]; [10]) was 46% and the “Population Fragmented Nuclei (%)” value (U2OS [2]; [10]) was 7%. For the same molecule, the “Population Healthy Nuclei (%)” value (U2OS [2]; [10]) was 82%, the “Population Hoechst High Intensity Objects (%)” value (U2OS [2]; [10]) was 5% and the “Population Membrane Permeable-Phenotype (%)” value (U2OS [2]; [10]) was 11%. For the same molecule, the “Population Mitochondria Different-Phenotype (%)” value (U2OS [2]; [10]) was 32%, the “Population Mitotic Cells (%)” value (U2OS [2]; [10]) was 53% and the “Population Normal (%)” value (U2OS [2]; [10]) was 94%. For the same molecule, the “Population Pyknosed Nuclei (%)” value (U2OS [2]; [10]) was 10%, the “Population Tubulin-Different-Phenotype (%)” value (U2OS [2]; [10]) was 34% and the “Total Cell Count” value (U2OS [2]; [10]) was 133. The “Population Apoptotic (%)” value (U2OS [2]; [11]) was 40%, the “Population Fragmented Nuclei (%)” value (U2OS [2]; [11]) was 3% and the “Population Healthy Nuclei (%)” value (U2OS [2]; [11]) was 92%. The “Population Hoechst High Intensity Objects (%)” value (U2OS [2]; [11]) was 9%, the “Population Membrane Permeable-Phenotype (%)” value (U2OS [2]; [11]) was 9% and the “Population Mitochondria Different-Phenotype (%)” value (U2OS [2]; [11]) was 29%. The “Population Mitotic Cells (%)” value (U2OS [2]; [11]) was 60%, the “Population Normal (%)” value (U2OS [2]; [11]) was 90% and the “Population Pyknosed Nuclei (%)” value (U2OS [2]; [11]) was 3%. For the same molecule, the “Population Tubulin-Different-Phenotype (%)” value (U2OS [2]; [11]) was 26%, the “Total Cell Count” value (U2OS [2]; [11]) was 126 and the “Population Apoptotic (%)” value (U2OS [2]; [12]) was 33%. The “Population Fragmented Nuclei (%)” value (U2OS [2]; [12]) was 5%, the “Population Healthy Nuclei (%)” value (U2OS [2]; [12]) was 91% and the “Population Hoechst High Intensity Objects (%)” value (U2OS [2]; [12]) was 1%. The “Population Membrane Permeable-Phenotype (%)” value (U2OS [2]; [12]) was 11%, the “Population Mitochondria Different-Phenotype (%)” value (U2OS [2]; [12]) was 36% and the “Population Mitotic Cells (%)” value (U2OS [2]; [12]) was 66%. For the same molecule, the “Population Normal (%)” value (U2OS [2]; [12]) was 98%, the “Population Pyknosed Nuclei (%)” value (U2OS [2]; [12]) was 3% and the “Population Tubulin-Different-Phenotype (%)” value (U2OS [2]; [12]) was 36%. For the same molecule, the “Total Cell Count” value (U2OS [2]; [12]) was 264, the “Population Apoptotic (%)” value (U2OS [2]; [13]) was 16% and the “Population Fragmented Nuclei (%)” value (U2OS [2]; [13]) was 8%. The “Population Healthy Nuclei (%)” value (U2OS [2]; [13]) was 87%, the “Population Hoechst High Intensity Objects (%)” value (U2OS [2]; [13]) was 10% and the “Population Membrane Permeable-Phenotype (%)” value (U2OS [2]; [13]) was 10%. For the same molecule, the “Population Mitochondria Different-Phenotype (%)” value (U2OS [2]; [13]) was 28%, the “Population Mitotic Cells (%)” value (U2OS [2]; [13]) was 83% and the “Population Normal (%)” value (U2OS [2]; [13]) was 89%. The “Population Pyknosed Nuclei (%)” value (U2OS [2]; [13]) was 4%, the “Population Tubulin-Different-Phenotype (%)” value (U2OS [2]; [13]) was 23% and the “Total Cell Count” value (U2OS [2]; [13]) was 146. For the same molecule, the “Population Apoptotic (%)” value (U2OS [2]; [14]) was 64%, the “Population Fragmented Nuclei (%)” value (U2OS [2]; [14]) was 7% and the “Population Healthy Nuclei (%)” value (U2OS [2]; [14]) was 83%. The “Population Hoechst High Intensity Objects (%)” value (U2OS [2]; [14]) was 5%, the “Population Membrane Permeable-Phenotype (%)” value (U2OS [2]; [14]) was 7% and the “Population Mitochondria Different-Phenotype (%)” value (U2OS [2]; [14]) was 37%. The “Population Mitotic Cells (%)” value (U2OS [2]; [14]) was 35%, the “Population Normal (%)” value (U2OS [2]; [14]) was 94% and the “Population Pyknosed Nuclei (%)” value (U2OS [2]; [14]) was 8%. For the same molecule, the “Population Tubulin-Different-Phenotype (%)” value (U2OS [2]; [14]) was 13%, the “Total Cell Count” value (U2OS [2]; [14]) was 181 and the “Population Apoptotic (%)” value (U2OS [2]; [15]) was 81%. The “Population Fragmented Nuclei (%)” value (U2OS [2]; [15]) was 4%, the “Population Healthy Nuclei (%)” value (U2OS [2]; [15]) was 88% and the “Population Hoechst High Intensity Objects (%)” value (U2OS [2]; [15]) was 7%. For the same molecule, the “Population Membrane Permeable-Phenotype (%)” value (U2OS [2]; [15]) was 8%, the “Population Mitochondria Different-Phenotype (%)” value (U2OS [2]; [15]) was 36% and the “Population Mitotic Cells (%)” value (U2OS [2]; [15]) was 18%. For the same molecule, the “Population Normal (%)” value (U2OS [2]; [15]) was 92%, the “Population Pyknosed Nuclei (%)” value (U2OS [2]; [15]) was 7% and the “Population Tubulin-Different-Phenotype (%)” value (U2OS [2]; [15]) was 9%. For the same molecule, the “Total Cell Count” value (U2OS [2]; [15]) was 165, the “Growth Rate” value (HEK-293T; [3]) was 1 and the “Growth Rate” value (HEK-293T; [4]) was 0. For the same molecule, the “Growth Rate” value (HEK-293T; [5]) was 0, the “Growth Rate” value (HEK-293T; [6]) was 0 and the “Growth Rate” value (HEK-293T; [7]) was 0.
